Inhibition of growth and Activity data for two compounds are collected here from ChEMBL document CHEMBL4196063, “A novel synthetic peptide inspired on Lys49 phospholipase A2 from Crotalus oreganus abyssus snake venom active against multidrug-resistant clinical isolates” (2018).

SMILES strings stand for the structures. Active and inactive are the calls of the source. The rule behind the calls is not given here. Where a SMILES comes first, the peptide text is derived from it.

For assay [1], the system named is Pseudomonas aeruginosa. Put plainly: Growth inhibition of Pseudomonas aeruginosa ATCC 27853 at 5.95 uM after 24 hrs by CLSI broth microdilution method. It is filed as functional. The following applies: ATCC 27853, 24 h, read-out: GI. In a few lines:
(§1)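 Broth microdilution per CLSI. Peptide dissolved in Mueller Hinton broth and serially diluted (5.95–190 μM tested) in MHB. Bacteria were subcultured in MHB and grown on Mueller Hinton agar at 37 °C for a day, then added at 1 × 10⁸ CFU/ml. Incubation 37 °C for 24 h, with growth read at 595 nm. Antibiotic positive and medium negative controls. At least three runs, mean ± SD.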

Assay [2] deals with Pseudomonas aeruginosa. Description: Antibacterial activity against Pseudomonas aeruginosa 31NM at 575 uM after 24 hrs by agar well diffusion assay. It counts as functional, organism-based. In outline: (§2)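 Agar well diffusion followed Bauer/CLSI with minor changes. Strains were subcultured in MHB and grown on Mueller Hinton agar at 37 °C for a day. Wells were punched aseptically, and 100 μl of peptide in PBS (575 μM) was placed in each well. Plates were incubated at 37 °C for 24 h and inhibition halo diameters measured by caliper. Commercial antibiotics served as positive control, with at least three runs.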

Assay [3] deals with Escherichia coli. Description: Antibacterial activity against Escherichia coli ATCC 25922 at 575 uM after 24 hrs by agar well diffusion assay. It is filed as functional, organism-based. In outline: as §2
Assay [4] relates to Pseudomonas aeruginosa. Description: Growth inhibition of Pseudomonas aeruginosa 31NM at 5.95 uM after 24 hrs by CLSI broth microdilution method. It counts as functional. The following applies: read-out: GI. In a few lines:
as §1

Assay [5] has as its system Escherichia coli. Description: Antibacterial activity against Escherichia coli ATCC 25922 at 5.95 to 190 uM after 24 hrs by CLSI broth microdilution method. It is filed as functional, organism-based. In a few lines: (§3)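 Strains were kept frozen in MHB with 20% glycerol, subcultured in MHB, and grown on Mueller Hinton agar at 37 °C for a day. Peptide was dissolved in medium and serially diluted into MHB in 96-well plates, then bacterial suspension was added (1 × 10⁸ CFU/ml). Plates were held at 37 °C for 24 h and growth inhibition read at 595 nm. Runs were done at least three times, mean ± SD.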

The test system of assay [6] is Staphylococcus aureus. Description: Antibacterial activity against Staphylococcus aureus BEC9393 at 575 uM after 24 hrs by agar well diffusion assay. It counts as functional, organism-based. In outline: as §2
In assay [7] the test system is Staphylococcus aureus. Description: Antibacterial activity against Staphylococcus aureus rib1 at 575 uM after 24 hrs by agar well diffusion assay. It is filed as functional, organism-based. In outline:
as §2

The subject of assay [8] is Pseudomonas aeruginosa. Put plainly: Antibacterial activity against Pseudomonas aeruginosa ATCC 27853 at 575 uM after 24 hrs by agar well diffusion assay. It is filed as functional, organism-based. In a few lines: as §2
For assay [9], the system named is Pseudomonas aeruginosa. Description: Antibacterial activity against Pseudomonas aeruginosa 31NM at 5.95 to 190 uM after 24 hrs by CLSI broth microdilution method. It is filed as functional, organism-based. In outline:
as §3

The subject of assay [10] is Staphylococcus aureus. Put plainly: Antibacterial activity against Staphylococcus aureus BEC9393 at 5.95 to 190 uM after 24 hrs by CLSI broth microdilution method. It is filed as functional, organism-based. In outline:
as §3

For assay [11], the system named is Pseudomonas aeruginosa. Description: Antibacterial activity against Pseudomonas aeruginosa ATCC 27853 at 5.95 to 190 uM after 24 hrs by CLSI broth microdilution method. It counts as functional, organism-based. In outline:
as §3

For assay [12], the system named is Staphylococcus aureus. Put plainly: Antibacterial activity against Staphylococcus aureus rib1 at 5.95 to 190 uM after 24 hrs by CLSI broth microdilution method. It is filed as functional, organism-based. In a few lines:
as §3

As to `CC[C@H](C)[C@H](NC(=O)[C@H](CCCNC(=N)N)NC(=O)[C@H](Cc1ccc(O)cc1)NC(=O)[C@H](CCCCN)NC(=O)[C@@H](N)CCCCN)C(=O)N[C@@H](Cc1ccc(O)cc1)C(=O)N1CCC[C@H]1C(=O)N[C@@H](CCCCN)C(=O)N[C@@H](Cc1ccccc1)C(=O)N[C@@H](CC(C)C)C(=O)N[C@@H](CS)C(=O)N[C@@H](CCCCN)C(=O)N[C@@H](CCCCN)C(=O)O` (H-KKYRIYPKFLCKK-OH), the inhibition of growth at 5.95 µM with Pseudomonas aeruginosa [1] stood at 52%; with Pseudomonas aeruginosa [4] it was 48%. Also, the result with Pseudomonas aeruginosa [2], with Escherichia coli [3], with Escherichia coli [5], in the assay on Staphylococcus aureus [6], in the assay on Staphylococcus aureus [7] and with Pseudomonas aeruginosa [8] was Active. For the same compound, the result with Pseudomonas aeruginosa [9], with Staphylococcus aureus [10], in the assay on Pseudomonas aeruginosa [11] and with Staphylococcus aureus [12] was Active.

For the compound `CC(C)C[C@H](NC(=O)[C@H](Cc1ccccc1)NC(=O)[C@H](CCCCN)NC(=O)[C@@H]1CCCN1C(=O)[C@@H](N)Cc1ccc(O)cc1)C(=O)N[C@@H](CS)C(=O)N[C@@H](CCCCN)C(=O)N[C@@H](CCCCN)C(=O)N1CCC[C@H]1C(=O)O` (H-YPKFLCKKP-OH), the result in the assay with Pseudomonas aeruginosa [2], in the assay on Escherichia coli [3], with Staphylococcus aureus [6], in the assay with Staphylococcus aureus [7] and in the assay on Pseudomonas aeruginosa [8] was inactive.
